APP 5'UTR act: APP 5'UTR luciferase reporter activation | SH-SY5Y APP 5'UTR luciferase reporter, luminescence; zero percent = DMSO vehicle wells | activation, % at 2 µM | 190,000 compounds, 1% hits;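 active = activation above a set limit, based on mean plus 3 SD of controls, cut at about 140% in these data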
NF-kB neuron act: compounds increasing NF-kB expression in human neuronal cells | NF-kB reporter expression; active compounds read high | fold change at 12.5 µM | 190,000 compounds, 1.6% hits | AID 1239; in the data active = fold change above about 3.3
STAT1 inh: reduces IFN-gamma driven STAT1 reporter signal; NIH 3T3 STAT1-luciferase reporter, luminescence; inhibition, % at 5.5 µM; 200,000 compounds, 0.35% hits;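 active = inhibition above a set limit, the mean inhibition across all tested compounds plus 3 SD, cut at about 34% in these data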;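 also: 0% = IFN-gamma with DMSO and 100% = IFN-gamma with 300 µM nifuroxazide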
STAT3 inh: inhibitors of IL-6 induced STAT3 signaling; U3A cells, IL-6 STAT3-luciferase reporter, luminescence; host cell line lacks STAT1; inhibition, % at 5.5 µM; 190,000 compounds, 0.89% hits; AID 862;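 active = inhibition above the mean inhibition across all screened compounds plus 3 SD, cut at about 44% in these data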;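 also: 0% = DMSO only wells and 100% = 100 µM nifuroxazide control wells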
STAT3 activator: increases IL-6 driven STAT3 reporter signal; activation (% of control), % at 5.6 µM; 190,000 compounds, 0.91% hits; U3A cells, IL-6 STAT3-luciferase reporter, luminescence; 100% = signal with IL-6 EC80 alone; AID 871;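 active = activation above the screen-wide mean of compound activation plus 3 SD, cut at about 130% in these data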;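 also: 0% = background luminescence of wells with medium and substrate only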
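Test system: Human STAT1-deficient U3A cells with stable STAT3-luciferase reporter | Also added: Interleukin-6, 33 ng/mL | Timing: Compound pre-incubation 1 h before IL-6, then 6 h stimulation at 37 °C | Technique: Luciferase reporter luminescence | Read-out: Percent of IL-6-only median luminescence | Benchmarks: IL-6-only wells as 100% reference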
STAT1 activator: STAT1 signaling activation; NIH 3T3 STAT1-luciferase reporter, IFN-gamma, luminescence; 100% = IFN-gamma alone, no compound; activation (% of control), % at 5.5 µM; 200,000 compounds, 2.6% hits;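 active = activation above the screen-wide mean activation plus 3 SD, cut at about 130% in these data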;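 also: raw ratio to IFN-gamma control signal so 100% means no change and 0% no light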
STAT1 activ conf: STAT1 activation, confirmation assay | shares compounds with STAT1 activator | NIH 3T3 STAT1-luciferase reporter, IFN-gamma potentiation, luminescence; 100% = IFN-gamma EC80 alone, no compound | activation (% of control), % at 5.7 µM | 1,200 compounds, 97% hits;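 active = activation above a set limit carried over from the earlier primary STAT1 screen, cut at about 140% in these data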;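 also: simple ratio to median IFN-gamma plus DMSO wells so 0% means no light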
NFkB act STAT1ct: activates NF-kappaB, counter-screen to STAT1 activators. HEK293T NF-kB luciferase reporter, TNF-alpha stimulated, luminescence; 100% = TNF-alpha with vehicle only. activation (% of control), % at 5.7 µM. 1,200 compounds, 43% hits. AID 1306. shares compounds with STAT1 activator;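 active = activation above the mean of solvent-only control wells plus 3 SD, set per campaign, cut at about 130% in these data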;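 also: TNF-alpha given at a submaximal dose yielding about 80% of full reporter signal; values are well signal over median control so 100% means no change and 0% no light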
STAT3 act STAT1c: counter-screen for STAT1 activators: human STAT3 activation | U3A cells STAT3-luciferase reporter, IL-6, luminescence; cells lack STAT1; 100 = IL-6 alone, no compound effect | AID 1316 | 1,200 compounds, 46% hits | activation (% of control), % at 5.7 µM | shares compounds with STAT1 activator;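 active = activation above the solvent-only control well mean plus 3 SD, set per plate batch, cut at about 110% in these data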;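 also: 0% = no luminescence and 100% = median IL-6 plus DMSO wells; higher means more STAT3 reporter activation so hits are non-selective activators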
Numbers without * were called inactive; nt = not tested or not shown. This is a sample that favours compounds with a hit; in the whole collection about 4.9% have one here.

SMILES	APP 5'UTR act	NF-kB neuron act	STAT1 inh	STAT3 inh	STAT3 activator	STAT1 activator	STAT1 activ conf	NFkB act STAT1ct	STAT3 act STAT1c
c1ccc2c(c1)CCN(c1nc3cc4c(cc3s1)OCO4)C2	151*	12*	-88	22	86	180*	261*	136*	107
Cc1cccnc1NC(=S)Nc1ccc(Br)cc1Cl	105	1.1	-64	2	102	154*	198*	143*	105
OCc1cc(-c2ccc(Cl)c(Cl)c2)on1	3	1.5	-1	19	91	101	nt	nt	nt
Cc1ccc(CNC(=O)CSCc2cccc(F)c2)cc1	3	1.2	-21	3	109	119	nt	nt	nt
COc1ccccc1C/C(N)=N/OC(=O)COc1cccc(C)c1C	0	1.1	-3	2	102	100	nt	nt	nt
N#CCc1ccc(NC(=O)/C=C/c2ccc([N+](=O)[O-])o2)cc1	-56	1.2	-231	23	83	312*	130*	155*	102
Cc1ccc2nc(-c3ccc(NC(=O)CCN4C(=O)c5ccccc5C4=O)cc3)sc2c1	128	7.4*	-66	31	71	160*	153*	99	60
O=C(Nc1nc2ccccc2[nH]1)C1CCC1	38	0.95	-33	-6	109	127	nt	nt	nt
CC(C)c1ccc(NC(=O)N2CCc3ccccc3C2)cc1	86	3	-62	-9	114	156*	148*	131	120*
CC(CN(C)Cc1nc(Cc2cccc(C(F)(F)F)c2)no1)CN1CCCC1 (centres undefined)	-3	1.3	-1	0	102	99	nt	nt	nt
CSCC[C@H](NC(=O)c1ccc(Cl)c(S(=O)(=O)N2CCCC2)c1)c1nc2ccccc2[nH]1	-5	1	-5	8	97	104	nt	nt	nt
COc1ccc(/C=C/C2=NN(Cc3ccccc3)C(=O)CC2)cc1	-10	1.3	5	6	97	96	nt	nt	nt
O=C(NC1CCCC1)c1cc(-c2cccs2)on1	121	9.7*	-79	3	97	173*	205*	147*	115*
N/C(=N\OC(=O)c1ccc2c(c1)OCO2)c1cccc(Br)c1	79	1.5	-71	-1	105	162*	178*	129	111*
Clc1ccc(C2=Nn3c(nnc3-c3cc(-c4ccccc4)n[nH]3)SC2)cc1	-3	0.96	-10	15	94	105	nt	nt	nt
CC(=O)CCc1ccc(Oc2nc(-c3cccnc3)nc3ccccc23)cc1	-8	0.71	5	15	94	95	nt	nt	nt
O=[N+]([O-])c1ccccc1OCc1nc(-c2cccs2)no1	185*	7.6*	-87	-2	109	180*	226*	142*	122*
Clc1ccc(COn2c(-c3ccc(Cl)cc3)nc3ccccc32)cc1	nt	0.93	8	19	89	92	nt	nt	nt
CCOc1cc(/C=N/N=C2/NC(=O)C(CC(=O)O)S2)ccc1OCc1ccc(Cl)cc1Cl (centres undefined)	-6	1.1	2	-5	110	97	nt	nt	nt
c1ccc(SCc2cc(-c3ccccc3)no2)cc1	116	2.1	-70	14	97	162*	175*	127	102
COc1ccc2nc(Nc3nc(C)c(C(C)=O)s3)sc2c1	46	2.6	-66	-8	110	164*	180*	132	101
Cc1ccc(Nc2nc3ccccc3s2)c(C)c1	168*	6.4*	-93	26	78	182*	220*	109	98
O=C(O)c1cccc(N2C(=O)/C(=C/c3ccc(SCc4ccc(Cl)cc4)o3)SC2=S)c1	17	1	-9	-8	110	106	nt	nt	nt
COc1ccc(NC(=S)Nc2ccc3nccnc3c2)cc1	24	0.98	-59	6	99	153*	141*	109	99
CCOC(=O)/C(C#N)=C/c1cc(C)n(-c2ccccc2)c1C	153*	1.2	-41	29	77	165*	255*	115	105
SMILES	APP 5'UTR act	NF-kB neuron act	STAT1 inh	STAT3 inh	STAT3 activator	STAT1 activator	STAT1 activ conf	NFkB act STAT1ct	STAT3 act STAT1c
C(=N\N=C\c1cccs1)/c1cccs1	91	3.3	-77	20	87	167*	189*	128	106
O=C(c1ccc(Cl)cc1)c1c[nH]c(C(=O)NNc2ccccc2)c1	9	1.3	3	11	98	97	nt	nt	nt
CCc1cc(CNC(=O)CCc2nnc(CCCc3ccccc3)o2)on1	70	3.4*	-65	-10	111	158*	168*	125	115*
COc1ccc(CCn2nnc(-c3ccc(NC(C)=O)c(Cl)c3)n2)cc1	4	1.1	-3	-2	105	103	nt	nt	nt
COc1ccc(Nc2nc(-c3ccc(OC)cc3)cs2)cc1	137*	nt	-55	12	94	151*	182*	142*	99
O=C(CN1CCc2ccccc2C1)NC1CCCC1	3	1.1	1	2	107	99	nt	nt	nt
COc1ccc(CNc2ccc3c(c2)nc(C)n3C)cc1	85	1.7	-55	11	92	151*	168*	127	116*
CCCCN1CC2=C(C1=O)C(c1ccc(O)cc1)NC(=O)N2C (centres undefined)	15	1.2	4	-6	107	96	nt	nt	nt
O=C(Cn1cnc2ccccc2c1=O)c1ccc(Cl)cc1	17	nt	-59	11	95	155*	148*	113	95
CCc1c(C)nc2ncnn2c1NCCc1ccccc1	-4	0.93	12	42	68	89	nt	nt	nt
Cc1ccc(/C(N)=N/OC(=O)c2ccc(C)cc2Cl)cc1	162*	1.6	-72	41	67	164*	207*	97	81
O=C(/C=C/c1ccc(F)cc1)N1CCCc2ccccc21	23	1.5	-7	12	91	105	nt	nt	nt
CCOC(=O)C1=C(CSc2nc(C)ccc2C#N)OC(N)=C(C#N)C1c1cccc(OC)c1OC (centres undefined)	7	0.92	14	-7	108	87	nt	nt	nt
O=C(COc1ccccc1Cl)Nc1ccc(Cl)cn1	198*	6.8*	-52	12	93	151*	198*	120	108

Bioassay records (PubChem)
